This passage reports inhibition results from ChEMBL document CHEMBL1140983, “Pyrazoles and pyrazolines as neural and inducible nitric oxide synthase (nNOS and iNOS) potential inhibitors (III)” (Eur J Med Chem, 2008).

By inhibition is commonly meant the relative decrease from the control value, in per cent.

Test [1] deals with Nitric oxide synthase, inducible (Rattus norvegicus) (UniProt Q06518). The experiment in a line: Inhibition of iNOS in LPS-induced rat lungs assessed as conversion of L-[3H]arginine to L-[3H]citrulline at 1 mM by liquid scintillation spectroscopy. In short, it runs like this:
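iNOS induced by LPS 20 mg/kg i.v. in rats; lungs taken 8 h later, homogenized in ice-cold Tris buffer (pH 7.6) with protease inhibitors, then incubated with 10 mM EDTA to remove nNOS activity. Activity read as [3H]-citrulline from L-[3H]-arginine by the striatal-assay procedure, compound at 1 mM final, 37 °C 30 min; mean ± SEM, three experiments in triplicate.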

Test [2] addresses Nitric oxide synthase 1 (Rattus norvegicus) (UniProt P29476). The experiment in a line: Inhibition of nNOS in Wistar rat striata assessed as conversion of L-[3H]arginine to L-[3H]citrulline at 1 mM by liquid scintillation spectroscopy. In short, it runs like this:
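Male Wistar rats (200–250 g); fresh striata homogenized in Tris buffer (pH 7.6) with protease inhibitors, spun 1000 g 5 min, supernatant used. Incubation: 25 mM Tris, 1 mM DTT, 30 µM H4-biopterin, 10 µM FAD, 0.1 mM CaCl2, 10 µM L-arginine plus 50 nM L-[3H]-arginine; started with NADPH (0.75 mM final) and compound in DMSO (1 mM final), 37 °C 30 min. Dowex-50W separation; NADPH-omitted blank subtracted; mean ± SEM, three experiments in triplicate.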

Chain of Nitric oxide synthase 1 (Rattus norvegicus) (P29476 whole entry): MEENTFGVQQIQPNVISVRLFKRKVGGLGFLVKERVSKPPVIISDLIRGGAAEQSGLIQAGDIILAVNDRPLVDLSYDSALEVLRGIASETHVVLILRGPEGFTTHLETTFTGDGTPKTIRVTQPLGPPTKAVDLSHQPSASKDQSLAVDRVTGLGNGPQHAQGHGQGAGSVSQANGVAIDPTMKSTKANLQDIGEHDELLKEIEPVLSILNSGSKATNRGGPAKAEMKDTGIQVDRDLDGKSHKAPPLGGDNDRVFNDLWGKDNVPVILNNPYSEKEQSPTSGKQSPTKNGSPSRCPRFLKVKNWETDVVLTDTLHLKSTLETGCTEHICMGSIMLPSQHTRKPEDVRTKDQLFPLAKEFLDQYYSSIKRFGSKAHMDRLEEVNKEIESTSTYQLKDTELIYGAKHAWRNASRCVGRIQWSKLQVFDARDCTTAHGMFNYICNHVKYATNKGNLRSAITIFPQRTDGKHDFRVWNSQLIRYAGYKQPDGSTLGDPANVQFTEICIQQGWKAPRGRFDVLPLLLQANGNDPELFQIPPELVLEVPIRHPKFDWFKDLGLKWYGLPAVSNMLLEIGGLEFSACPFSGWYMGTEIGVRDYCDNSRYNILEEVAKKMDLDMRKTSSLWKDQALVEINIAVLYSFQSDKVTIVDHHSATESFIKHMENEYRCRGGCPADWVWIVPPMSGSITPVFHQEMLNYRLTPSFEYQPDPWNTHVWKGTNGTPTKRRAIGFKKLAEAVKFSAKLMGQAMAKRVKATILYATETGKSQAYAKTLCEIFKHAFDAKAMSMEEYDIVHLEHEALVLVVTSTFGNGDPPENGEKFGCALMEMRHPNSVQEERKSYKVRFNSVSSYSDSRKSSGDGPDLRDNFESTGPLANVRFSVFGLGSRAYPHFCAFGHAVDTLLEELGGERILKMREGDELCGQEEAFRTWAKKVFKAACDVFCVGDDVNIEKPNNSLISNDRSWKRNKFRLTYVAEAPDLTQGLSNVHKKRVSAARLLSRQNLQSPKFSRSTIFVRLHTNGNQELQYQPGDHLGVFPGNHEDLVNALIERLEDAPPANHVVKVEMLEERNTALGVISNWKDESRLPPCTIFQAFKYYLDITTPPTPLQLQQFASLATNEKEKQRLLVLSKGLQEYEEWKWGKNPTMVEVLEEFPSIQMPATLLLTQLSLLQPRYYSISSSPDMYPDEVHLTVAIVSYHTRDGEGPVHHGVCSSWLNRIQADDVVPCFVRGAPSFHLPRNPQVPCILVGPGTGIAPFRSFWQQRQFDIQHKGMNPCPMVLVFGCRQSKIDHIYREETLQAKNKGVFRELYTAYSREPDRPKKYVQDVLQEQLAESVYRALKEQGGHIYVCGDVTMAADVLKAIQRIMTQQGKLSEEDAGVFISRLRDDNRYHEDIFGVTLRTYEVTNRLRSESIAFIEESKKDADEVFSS
Chain of Nitric oxide synthase, inducible (Rattus norvegicus) (Q06518 whole entry): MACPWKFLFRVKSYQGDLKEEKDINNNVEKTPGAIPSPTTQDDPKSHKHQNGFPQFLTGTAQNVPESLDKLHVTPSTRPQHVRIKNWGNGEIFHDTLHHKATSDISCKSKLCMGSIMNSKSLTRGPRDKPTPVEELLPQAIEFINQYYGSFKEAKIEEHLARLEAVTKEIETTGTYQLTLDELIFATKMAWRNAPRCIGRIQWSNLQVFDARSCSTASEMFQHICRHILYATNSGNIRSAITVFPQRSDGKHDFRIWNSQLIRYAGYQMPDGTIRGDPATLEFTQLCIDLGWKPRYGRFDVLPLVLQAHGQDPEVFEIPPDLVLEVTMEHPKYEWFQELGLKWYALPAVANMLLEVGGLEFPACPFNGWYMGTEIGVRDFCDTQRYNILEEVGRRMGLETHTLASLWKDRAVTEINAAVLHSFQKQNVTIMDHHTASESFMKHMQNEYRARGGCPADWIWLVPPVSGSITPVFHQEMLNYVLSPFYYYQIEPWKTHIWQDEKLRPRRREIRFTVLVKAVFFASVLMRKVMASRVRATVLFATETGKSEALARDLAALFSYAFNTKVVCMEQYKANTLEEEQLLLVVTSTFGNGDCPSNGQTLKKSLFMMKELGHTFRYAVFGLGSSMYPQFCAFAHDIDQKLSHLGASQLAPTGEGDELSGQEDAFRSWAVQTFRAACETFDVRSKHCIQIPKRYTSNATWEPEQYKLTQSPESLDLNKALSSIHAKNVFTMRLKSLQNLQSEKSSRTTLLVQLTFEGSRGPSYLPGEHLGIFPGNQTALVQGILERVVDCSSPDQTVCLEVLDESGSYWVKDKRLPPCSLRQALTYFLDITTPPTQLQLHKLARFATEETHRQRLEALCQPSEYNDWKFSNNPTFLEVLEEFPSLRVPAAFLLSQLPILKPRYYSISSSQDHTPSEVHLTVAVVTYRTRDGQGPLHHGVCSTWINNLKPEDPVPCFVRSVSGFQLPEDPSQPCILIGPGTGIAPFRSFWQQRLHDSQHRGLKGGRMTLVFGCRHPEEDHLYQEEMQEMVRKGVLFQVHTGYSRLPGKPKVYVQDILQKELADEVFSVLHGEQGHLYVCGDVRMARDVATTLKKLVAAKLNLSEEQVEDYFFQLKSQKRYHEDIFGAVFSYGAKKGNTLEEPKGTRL

For the compound `CCOC(=O)C1CC(C(=O)c2cc(Cl)ccc2N)=NN1C` (stereo not drawn), the inhibition stood at 22.9% in test [1] and 1.3% in test [2].

In the case of `CCOC(=O)C1CC(C(=O)c2ccccc2N)=NN1CC` (stereo not drawn), the inhibition was -1.5% in test [1] and 22.1% in test [2].

As to `CCOC(=O)C1CC(C(=O)c2ccccc2N)=NN1Cc1ccccc1` (stereo not drawn), the inhibition turned out to be 9.4% in test [1] and 28.4% in test [2].

Take `CCOC(=O)c1cc(C(=O)c2ccccc2N)nn1Cc1ccccc1`: the results for the inhibition in test [1] and in test [2] were 13.5% and 21.9%, respectively.

Consider `CCOC(=O)C1CC(C(=O)c2cc(OC)ccc2N)=NN1CC` (stereo not drawn), for which the inhibition was 17.1% in test [1] and 1.7% in test [2].

For `CCOC(=O)C1CC(C(=O)c2cc(Cl)ccc2N)=NN1Cc1ccccc1` (stereo not drawn), the results for the inhibition in test [1] and in test [2] were 17.3% and 18.3%, respectively.

As for `CCCCN1N=C(C(=O)c2cc(OC)ccc2N)CC1C(=O)OCC` (stereo not drawn), the figures for the inhibition in test [1] and in test [2] were 18.6% and -10%, respectively.

`CCOC(=O)c1cc(C(=O)c2cc(OC)ccc2N)nn1Cc1ccccc1`: the inhibition in test [1] worked out at 30.5%; in test [2], 19.4%.

Turning to `CCOC(=O)c1cc(C(=O)c2cc(Cl)ccc2N)nn1Cc1ccccc1`, the values for the inhibition in test [1] and in test [2] were 50.4% and 2.7%, respectively.

`CCOC(=O)C1CC(C(=O)c2cc(Cl)ccc2N)=NN1` (stereo not drawn): the inhibition came to 19.1% in test [1] and 32.1% in test [2].

Consider `CCCCN1N=C(C(=O)c2cc(Cl)ccc2N)CC1C(=O)OCC` (stereo not drawn), for which the inhibition in test [1] is 10.5%; in test [2], 38.5%.

As to `CCCCn1nc(C(=O)c2cc(OC)ccc2N)cc1C(=O)OCC`, the inhibition in test [1] worked out at 20.5%; in test [2] it was 26.2%.

For the compound `CCOC(=O)C1CC(C(=O)c2cc(Cl)ccc2N)=NN1CC` (stereo not drawn), the figures for the inhibition in test [1] and in test [2] were 14.7% and 41.5%, respectively.

As to `CCOC(=O)c1cc(C(=O)c2cc(OC)ccc2N)nn1CC`, the inhibition in test [1] was determined as 24.6%; in test [2], 20.3%.

`CCOC(=O)c1cc(C(=O)c2cc(Cl)ccc2N)nn1CC`: the inhibition was determined as 27.5% in test [1] and 35.5% in test [2].

`CCCCN1N=C(C(=O)c2ccccc2N)CC1C(=O)OCC` (stereo not drawn): the inhibition came out at 12.2% in test [1] and 29.6% in test [2].

Regarding `CCCCn1nc(C(=O)c2cc(Cl)ccc2N)cc1C(=O)OCC`, the inhibition in test [1] was found to be 18.7%; in test [2] it was 7.8%.

`CCOC(=O)C1CC(C(=O)c2ccccc2N)=NN1C` (stereo not drawn): the inhibition in test [1] was 12.7%; in test [2], -9.8%.

With `CCOC(=O)C1CC(C(=O)c2cc(OC)ccc2N)=NN1Cc1ccccc1` (stereo not drawn), the inhibition in test [1] came to 10.5%; in test [2], 9.3%.

For `CCOC(=O)c1cc(C(=O)c2cc(Cl)ccc2N)n[nH]1`, the inhibition was 12.8% in test [1] and 40.2% in test [2].

For the compound `CCOC(=O)C1CC(C(=O)c2cc(OC)ccc2N)=NN1C` (stereo not drawn), the inhibition is 0.6% in test [1] and -7.8% in test [2].

Consider `CCOC(=O)c1cc(C(=O)c2cc(Cl)ccc2N)nn1C`, for which the inhibition in test [1] was 7.3%; in test [2] it was 14.5%.

As for `CCOC(=O)c1cc(C(=O)c2ccccc2N)nn1CC`, the inhibition came out at 12.5% in test [1] and 39.5% in test [2].

Regarding `CCCCn1nc(C(=O)c2ccccc2N)cc1C(=O)OCC`, the inhibition in test [1] came to 5.4%; in test [2], 21.9%.
